We go through six compounds from ChEMBL document CHEMBL1137302 (J Med Chem, 2006).

In data set [1] the target is T1, D(4) dopamine receptor (Homo sapiens) (UniProt P21917).
T1 sequence (whole entry): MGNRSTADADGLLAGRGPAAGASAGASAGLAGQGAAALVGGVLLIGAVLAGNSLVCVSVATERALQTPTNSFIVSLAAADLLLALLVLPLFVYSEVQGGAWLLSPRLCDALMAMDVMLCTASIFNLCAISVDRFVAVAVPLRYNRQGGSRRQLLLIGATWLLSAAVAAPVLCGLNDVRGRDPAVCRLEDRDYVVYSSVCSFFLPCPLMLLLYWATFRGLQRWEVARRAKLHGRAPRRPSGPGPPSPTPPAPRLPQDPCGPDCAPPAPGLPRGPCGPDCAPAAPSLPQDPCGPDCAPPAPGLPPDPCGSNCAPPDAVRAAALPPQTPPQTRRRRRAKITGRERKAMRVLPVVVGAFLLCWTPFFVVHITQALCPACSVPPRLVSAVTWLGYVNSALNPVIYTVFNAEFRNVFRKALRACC
The data set is described as follows: Agonist activity at human D4.4 receptor in HEK293 cells coexpressing G-alpha-qo5 by FLIPR with relative to dopamine upto 10 uM. The format is functional, cell-based.

The target in data set [2] is T2, D(2) dopamine receptor (Homo sapiens, UniProt P14416). Kind of data set: Binding affinity to human D2S receptor.
Data set [3] addresses D(3) dopamine receptor (Homo sapiens) (UniProt P35462). Kind of data set: Agonist activity at human D3 receptor in HEK293 cells coexpressing G-alpha-qo5 by FLIPR upto 10 uM. It is filed as functional, cell-based.
Data set [4] is filed under the species Mustela putorius furo. The data set is described as follows: Induction of emesis in ferret. It is filed as functional, organism-based.
The species entered for data set [5] is Mustela putorius furo. The data set is described as follows: Induction of nausea in ferret. The format is functional, organism-based.
In data set [6] the target is T3, D(4) dopamine receptor (Rattus norvegicus, UniProt P30729).
T3 sequence (P30729 whole entry): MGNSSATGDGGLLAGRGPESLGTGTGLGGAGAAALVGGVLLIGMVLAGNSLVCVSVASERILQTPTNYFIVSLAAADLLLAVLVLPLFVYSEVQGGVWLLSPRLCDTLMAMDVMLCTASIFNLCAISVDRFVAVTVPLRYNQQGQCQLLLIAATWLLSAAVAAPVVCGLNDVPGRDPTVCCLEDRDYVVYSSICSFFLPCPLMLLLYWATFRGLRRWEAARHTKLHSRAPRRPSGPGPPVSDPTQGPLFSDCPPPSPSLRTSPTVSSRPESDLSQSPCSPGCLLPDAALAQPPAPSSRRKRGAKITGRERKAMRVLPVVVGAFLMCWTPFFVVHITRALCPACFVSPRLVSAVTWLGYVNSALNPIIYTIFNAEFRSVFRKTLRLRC
Kind of data set: Agonist activity at rat D4 receptor in HEK293 cells coexpressing G-alpha-qo5 by FLIPR. It is filed as functional, cell-based.

For data set [7], the target named is T4, D(4) dopamine receptor (Rattus norvegicus) (UniProt P30729).
T4 sequence (whole entry): T3 sequence (P30729 whole entry)
Kind of data set: Agonist activity at rat D4 receptor in HEK293 cells co-expressing Galphaqo5 by FLIPR relative to dopamine. It is filed as functional, cell-based.

Data set [8] addresses T2, D(2) dopamine receptor. Kind of data set: Agonist activity at human D2 receptor in HEK293 cells coexpressing G-alpha-qo5 by FLIPR relative to dopamine upto 10 uM. The format is functional, cell-based. The method, boiled down:
(§1)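 Ca2+ flux by FLIPR in HEK cells cotransfected with the D2 receptor (human, ferret or rat) plus chimeric G protein Gqo5.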

The target in data set [9] is D(2) dopamine receptor (Rattus norvegicus) (UniProt P61169). The data set is described as follows: Agonist activity at rat D2 receptor in HEK293 cells coexpressing G-alpha-qo5 by FLIPR relative to dopamine upto 10 uM. It is filed as functional, cell-based. The method, boiled down:
as §1

Data set [10] concerns the target T1, D(4) dopamine receptor (Homo sapiens). The data set is described as follows: Activity at human D4.4 receptor in HEK293 cells co-expressing Galphaqo5 by FLIPR. It is filed as functional, cell-based.
Data set [11] concerns the target T2, D(2) dopamine receptor. The data set is described as follows: Displacement of [125I]7-OH-PIPAT from human D2L receptor expressed in HEK293 cell membrane. It is filed as cell membranes. On the technique in general: Displacement assays read how much labelled ligand stays bound in the presence of the test substance.
The target of data set [12] is T5, D(4) dopamine receptor (Homo sapiens, UniProt P21917).
T5 sequence (P21917 whole entry): T1 sequence (whole entry)
Kind of data set: Displacement of [3H]A369508 from human D4 receptor expressed in HEK293 cell membrane. It is filed as cell membranes.

In data set [13] the test system is Rattus norvegicus. The data set is described as follows: Proerectile activity in rat measured as incidence of penile erection at 0.03 umol/kg, sc. The format is functional. The method, boiled down:
(§2)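 Conscious male rats dosed subcutaneously. Penile erection incidence scored over 60 min after injection; values are % ± SEM, with significance tested against control.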

For data set [14], the target named is T5, D(4) dopamine receptor. The data set is described as follows: (§3) Agonist activity at human D4.4 receptor in HEK293 cells coexpressing G-alpha-qo5 by FLIPR. It is filed as functional, cell-based.
Data set [15] in a line: Bioavailability in Sprague-Dawley rat at 1 mg/kg, po. The settings on record: in vivo. It is filed as ADME, organism-based. The method, boiled down:
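Single 1 mg/kg dose given iv, sc or orally to Sprague-Dawley rats, dogs and monkeys; plasma concentrations followed over time (mean ± SEM, n = 3). Cmax, AUC, half-life, clearance and bioavailability calculated from the curves.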

For data set [16], the system named is D(2) dopamine receptor (Mustela putorius furo). Kind of data set: Agonist activity at ferret D2 receptor in HEK293 cells coexpressing Galphaqo5 by FLIPR relative to dopamine upto 10 uM.
Data set [17] addresses T1, D(4) dopamine receptor (Homo sapiens). Described as §3. The format is functional, cell-based.
Data set [18] has the same target. Kind of data set: Agonist activity at human D4.4 receptor in HEK293 cells coexpressing G-alpha-qo5 by FLIPR upto 10 uM. The format is functional, cell-based.
Data set [19] concerns the target T2, D(2) dopamine receptor. The data set is described as follows: Agonist activity at human D2 receptor in HEK293 cells coexpressing G-alpha-qo5 by FLIPR. It is filed as functional, cell-based.
Data set [20] deals with Rattus norvegicus. The data set is described as follows: Proerectile activity in rat measured as incidence of penile erection at 0.01 umol/kg, sc. It is filed as functional. The method, boiled down: as §2

The source made the active and inactive calls. The rule behind the calls is not given here.

T2 sequence (P14416 whole entry): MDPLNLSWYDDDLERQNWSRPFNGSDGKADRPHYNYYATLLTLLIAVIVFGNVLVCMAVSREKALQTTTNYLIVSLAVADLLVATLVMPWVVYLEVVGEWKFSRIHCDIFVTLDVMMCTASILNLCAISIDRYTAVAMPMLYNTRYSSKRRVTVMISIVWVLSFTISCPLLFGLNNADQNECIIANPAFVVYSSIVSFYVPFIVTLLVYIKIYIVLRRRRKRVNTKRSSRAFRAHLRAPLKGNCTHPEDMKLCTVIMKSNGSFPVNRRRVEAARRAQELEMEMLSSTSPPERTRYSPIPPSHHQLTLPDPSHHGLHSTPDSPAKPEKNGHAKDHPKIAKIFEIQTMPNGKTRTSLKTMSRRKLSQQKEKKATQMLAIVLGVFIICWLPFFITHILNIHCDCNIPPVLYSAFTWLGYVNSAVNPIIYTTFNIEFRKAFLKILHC
Sequence of D(2) dopamine receptor (Rattus norvegicus) (P61169 whole entry): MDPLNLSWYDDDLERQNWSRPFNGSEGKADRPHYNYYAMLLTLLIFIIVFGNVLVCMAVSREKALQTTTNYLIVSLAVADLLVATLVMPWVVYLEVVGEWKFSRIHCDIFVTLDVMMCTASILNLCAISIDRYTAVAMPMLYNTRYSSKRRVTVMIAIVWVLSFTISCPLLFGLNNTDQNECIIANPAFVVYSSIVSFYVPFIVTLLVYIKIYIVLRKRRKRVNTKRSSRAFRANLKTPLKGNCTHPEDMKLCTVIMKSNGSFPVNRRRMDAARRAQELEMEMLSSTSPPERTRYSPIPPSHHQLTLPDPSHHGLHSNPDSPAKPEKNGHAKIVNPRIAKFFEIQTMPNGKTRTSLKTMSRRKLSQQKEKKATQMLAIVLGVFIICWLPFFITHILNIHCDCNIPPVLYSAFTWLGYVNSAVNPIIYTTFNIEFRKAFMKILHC
Sequence of D(3) dopamine receptor (Homo sapiens) (P35462 whole entry): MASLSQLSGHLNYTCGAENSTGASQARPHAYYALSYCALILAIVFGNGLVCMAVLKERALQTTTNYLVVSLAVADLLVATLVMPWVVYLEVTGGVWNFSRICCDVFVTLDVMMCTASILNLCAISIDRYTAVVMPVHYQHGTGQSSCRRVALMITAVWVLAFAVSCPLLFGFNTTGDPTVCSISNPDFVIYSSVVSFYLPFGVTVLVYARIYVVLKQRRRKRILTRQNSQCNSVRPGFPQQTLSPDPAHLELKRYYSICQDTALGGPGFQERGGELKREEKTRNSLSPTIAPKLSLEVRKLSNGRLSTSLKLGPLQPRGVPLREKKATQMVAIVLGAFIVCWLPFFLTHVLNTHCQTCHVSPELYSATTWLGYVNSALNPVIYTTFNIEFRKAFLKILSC

Consider `O=C(NCN1CCC(c2cccc[n+]2[O-])CC1)c1cccs1`, for which the result in [1] was inactive.

Take `Cc1cc(F)ccc1NC(=O)CN1CCC(c2cccc[n+]2[O-])CC1`: the Ki (commonly the equilibrium dissociation constant of an inhibitor or competing ligand from its target) was above 10000 nM at D(2) dopamine receptor [2], above 10000 nM at D(2) dopamine receptor [11] and 405 nM at D(4) dopamine receptor [12]. Further, the outcome (in data set [3]; in the data set filed under Mustela putorius furo [4]; in the data set listed under Mustela putorius furo [5]; on D(2) dopamine receptor [8]; in data set [9]; in data set [16]) was inactive. For the same compound, the EC50 (commonly the concentration that produces a half-maximal response) worked out at 100 nM at D(4) dopamine receptor [6] and 60 nM at D(4) dopamine receptor [14]. For the same compound, in data set [7], the Efficacy turned out to be 76%. Besides, the Activity result was “Agonist” in [10] (filed as agonist) and 67% with Rattus norvegicus [13]. Further, the bioavailability (usually the share of a dose that reaches the circulation, judged against a reference dose that is usually intravenous) in [15] stood at 7%.

For the compound `Cc1cccc(C(=O)NCN2CCC(c3ccccc3)CC2)c1`, on D(2) dopamine receptor [11], affinity was put at a Ki of 235 nM. The Efficacy in data set [17] worked out at 17%. For the same compound, the outcome in [18] was inactive.

Turning to `O=C(CN1CCC(c2cccc[n+]2[O-])CC1)Nc1ccccn1`, in data set [1], the result was inactive.

In the case of `COc1ccccc1C1CCN(CNC(=O)c2cccc(C)c2)CC1`, the values for the EC50 at D(2) dopamine receptor [19] and at D(4) dopamine receptor [14] were above 10000 nM and 206 nM, respectively. Besides, the Activity entry in data set [10] (filed as partial agonist) is “Partial agonist”. Moreover, the Ki at D(2) dopamine receptor [11] came to 27 nM; at D(4) dopamine receptor [12] it was 1.3 nM.

`Cc1ccc([N+](=O)[O-])cc1NC(=O)CN1CCC(c2cccc[n+]2[O-])CC1`: the Activity result is “Agonist” in [10] (filed as agonist) and 83% with Rattus norvegicus [20]. The same compound yielded an EC50 on D(4) dopamine receptor [14] of 134 nM.
